# Bioassay records from PubChem.
# PRMT1 FP inh: PRMT1 (human) inhibition, primary screen | inhibition, % at 2.79 µM | recombinant PRMT1, activity-based probe fluorescence polarization | 1.3% of 370,000 active;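 active = inhibition above about 21% made by adding two undisclosed values, limit read from the data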
# HTRA1 inhibitor: HTRA1 (human) protease inhibition | Q92743 | recombinant HTRA1, FP-rhodamine activity-based probe, fluorescence polarization | inhibition, % at 5.96 µM | 0.5% of 340,000 active; in the data active = inhibition above about 36%;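 also: 0% = enzyme with DMSO and 100% = wells lacking enzyme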
# JMJD2C inh: inhibitors of human GASC-1 (JMJD2C) demethylase; Q9H3R0; GST-JMJD2C(1-420) H3K9me3 demethylation, DELFIA europium; inhibition, % at 2.35 µM; 0.069% of 330,000 active;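 active = more than half of a compound's replicate wells show inhibition beyond 50%, single wells judged on their own value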;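 also: signal counts dimethyl H3K9 product captured on neutravidin plate; 0% = median of DMSO wells and 100% = 0.3 times that DMSO median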
# Target sequence (Q9H3R0 1-420 limits assumed): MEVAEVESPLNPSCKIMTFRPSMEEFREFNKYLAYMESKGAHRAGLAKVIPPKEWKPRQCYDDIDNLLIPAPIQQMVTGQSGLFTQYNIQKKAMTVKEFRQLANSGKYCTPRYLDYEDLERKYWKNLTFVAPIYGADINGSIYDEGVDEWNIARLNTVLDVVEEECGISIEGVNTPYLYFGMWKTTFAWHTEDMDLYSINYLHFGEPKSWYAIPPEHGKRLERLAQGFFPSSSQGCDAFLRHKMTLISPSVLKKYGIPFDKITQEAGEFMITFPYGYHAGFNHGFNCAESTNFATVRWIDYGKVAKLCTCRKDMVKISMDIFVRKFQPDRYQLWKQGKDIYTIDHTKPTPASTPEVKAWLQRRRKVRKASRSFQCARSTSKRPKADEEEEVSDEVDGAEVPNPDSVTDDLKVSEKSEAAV
# mABHD4 FP: inhibits mouse alpha/beta hydrolase domain 4; Q8VD66; AID 720543; purified mABHD4, FP-Rh probe fluorescence polarization; 0.54% of 370,000 active; inhibition, % at 8.92 µM;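 active = inhibition exceeding the mean over every tested compound plus 3 SD, cut at about 30% in these data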;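 also: 0% = plate median of compound wells and 100% = S159A mutant with DMSO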
#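 Assay system: mouse ABHD4 enzyme, wild type / Also added: fluorescent activity-based probe FP-Rh / Doses: single nominal dose of 8.92 µM, 0.89% DMSO final / Timing: 45 min compound pre-incubation plus 60 min probe step, 25 °C / Signal: FP readout, ex 525 nm / em 598 nm / Control set: S159A mutant/DMSO as 100%, compound-well median as 0%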
# SIAE inh: human SIAE inhibition, primary screen; 0.69% of 370,000 active; AID 1053197; inhibition, % at 9.66 µM; SIAE FP-Rh probe binding, fluorescence polarization; Q9HAT2;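 active = inhibition above a cutoff: mean of compounds within the control limits plus 3 SD of those, cut at about 17% in these data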;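 also: 0% = plate median of compound wells and 100% = probe without SIAE protein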
# HTRA1 conf: confirmation of human HTRA1 inhibitors | shares compounds with HTRA1 inhibitor | recombinant HTRA1, FP-rhodamine activity-based probe, fluorescence polarization | inhibition, % at 5.96 µM | 66% of 1,600 active;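 active = mean inhibition over three repeats above a set limit taken from the earlier primary screen, cut at about 37% in these data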;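 also: 0% = HTRA1 with DMSO and 100% = wells lacking HTRA1; inhibitors block probe binding so polarization drops and inhibition rises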
# Numbers without * were called inactive; · = no result shown. The list is not random: actives were taken first. Their share in the collection is about 2.4%.
SMILES,PRMT1 FP inh,HTRA1 inhibitor,JMJD2C inh,mABHD4 FP,SIAE inh,HTRA1 conf
O=C(COc1ccccc1C(=O)N/N=C\c1ccc(O)c(O)c1)N/N=C/c1ccc(O)c(O)c1,·,47.2*,5.7,·,·,58.6*
COC/C=C/C1=CC2=CC(=O)C(C)(OC(=O)c3cnc4ccccc4n3)C(=O)C2=CN1Cc1ccc(OC)cc1 (stereo not drawn),17.9,10.4,-1.5,25.8,7.7,·
CCOC(=O)C1Nc2c(F)cc(C)cc2C2C=CCC12 (stereo not drawn),·,·,12.4,·,·,·
COc1c(O)c(O)c2oc(-c3ccccc3)cc(=O)c2c1OC,12.2,46.0*,-0.2,8.4,1.1,60.5*
O=S1(=O)c2c(cccc2N2CC[C@@H](O)C2)O[C@@H]2CCN1C2,3.4,·,·,-1.1,-5.1,·
Cc1ccc(-n2nnc(-c3nccs3)n2)cc1,1.1,-9.9,-6.6,-3.9,0.8,·
Cc1nn(-c2ccccc2)c(Cl)c1C1C(C#N)=C(N)Oc2c1c(C)nn2-c1ccccc1 (stereo not drawn),0.6,5.1,1.3,12.1,-2.6,·
COC(=O)[C@]12C[C@H](CC(=O)NCCCN3CCCC3=O)C(=O)N(CCc3ccc(OC)c(OC)c3)C1=C[C@H](C1CCCC1)O[C@@H]2C,-3.5,·,·,-0.1,-3.9,·
CC(=O)c1c(C)[nH]c(C(=O)Nc2cccc(C(F)(F)F)c2)c1C,-1.2,-22.9,1.8,-16.5,-3.4,·
COc1ccc(C(=O)CSc2ccc(-c3ccccc3)nn2)cc1,1.0,-16.6,15.2,-13.3,-2.5,·
CN=c1scc(-c2ccco2)n1/N=C/c1ccc(O)c(O)c1,9.3,73.5*,7.1,39.7*,-2.3,72.6*
CCN(CC)c1ccc(C=Nc2ccc(N(C)C)cc2)c(O)c1,24.9*,38.2*,-3.0,25.9,2.9,-15.3
COc1ccc([C@H]2OC(=O)C[C@@H]2C(=O)N2CCN(c3ccccc3Cl)CC2)cc1OC,-2.2,·,·,-1.6,-1.4,·
COC(=O)C1=C(C)NC(=O)/C1=C\c1cc(C)n(-c2cc(C)cc(C)c2)c1C,7.0,53.2*,0.0,15.7,3.3,34.8
C[C@H](O)C#Cc1cnc2c(c1)C(=O)N([C@H](C)CO)C[C@@H](C)[C@@H](CN(C)Cc1ccc(-c3ccccc3)cc1)O2,1.2,12.5,·,3.0,-7.7,·
O=C(O)CCNc1cc(N2CCN(C(=O)c3ccco3)CC2)c2noc3c2c1C(=O)c1ccccc1-3,25.4*,45.5*,-7.6,49.4*,29.8*,7.1
COc1ccccc1CNC(=O)COC(=O)c1ccco1,-1.9,4.4,-1.4,-9.7,-17.5,·
CCS(=O)(=O)c1ccc(OC)c(N=Nc2ccc(O)c3ncccc23)c1,-2.2,45.0*,-22.1,20.8,3.5,31.5
Cc1ccc(/C=C2/SC(=O)NC2=S)o1,·,40.2*,·,·,·,17.9
O=c1cc(-c2ccc(O)c(-c3c(O)cc(O)c4c(=O)cc(-c5ccc(O)cc5)oc34)c2)oc2cc(O)cc(O)c12,1.4,40.3*,-8.8,-76.2,-29.7,75.5*
CCN(CC)c1ccc(/C=C2\C(=O)N(c3nnc(C)c(=O)[nH]3)N=C2C)cc1,3.0,62.0*,-4.8,4.6,-12.7,79.2*
CC1=C(SCc2ccccc2)C(=O)c2ccccc2C1=O,65.9*,42.3*,·,70.0*,14.1,36.5*
COC(=O)CCC(=O)OC1(C)C(=O)C2=CN(c3ccccc3)C(c3ccc(OC)cc3)=CC2=C(Br)C1=O (stereo not drawn),7.9,46.8*,12.3,23.5,7.6,48.1*
O=C(NN=C1CCN(Cc2ccccc2)CC1)c1ccccc1,2.1,4.3,4.9,1.0,-5.1,·
Cc1ccc(CNc2ccc(O)cc2)cc1,16.1,60.4*,17.9,68.4*,47.7*,27.3
SMILES,PRMT1 FP inh,HTRA1 inhibitor,JMJD2C inh,mABHD4 FP,SIAE inh,HTRA1 conf
O=C1CCCC2=C1C(c1ccc(O)c(O)c1)Nc1ccc3ncccc3c12 (stereo not drawn),34.2*,40.4*,-2.2,9.9,-9.7,67.2*
Cc1cc(/C=N/n2c(COc3ccccc3)nc3ccccc3c2=O)c(O)c([N+](=O)[O-])c1,6.7,40.6*,-7.9,16.0,23.6*,54.4*
O=C(NNc1ccccc1[N+](=O)[O-])Nc1ccc(Cl)c(Cl)c1,5.6,-22.9,-28.6,-20.9,-17.9,·
C#CC[N+](C)(C)CCCCCCCC,4.3,4.8,-5.9,-7.5,-4.3,·
Cc1ccc(C(O)C(=O)c2ccco2)cc1 (stereo not drawn),-0.5,6.2,-2.5,-0.9,-5.7,·
Nc1ncnc2c1ncn2[C@@H]1O[C@H](C(=O)N2CCN(c3nc4ccccc4o3)CC2)[C@@H](O)[C@H]1O,12.2,·,·,1.1,0.9,·
COC(=O)CCC(=O)OC1(C)C(=O)C2=CN(CC3CC3)C(c3ccc(OC)cc3)=CC2=C(Br)C1=O (stereo not drawn),·,50.4*,10.2,·,·,45.8*
C=CCN1C(=O)[C@@H](CC(=O)NCC23CC4CC(CC(C4)C2)C3)[C@]2(C(=O)OCC)CCCCC/C=C/12,8.5,·,·,4.6,3.5,·
CCN(CC)CCCNC(=O)c1cn(C(C)c2ccccc2)nn1 (stereo not drawn),0.9,·,·,2.8,-4.0,·
O=C(C1CCCN(S(=O)(=O)c2ccc([N+](=O)[O-])cc2)C1)N1CCN(Cc2ccccc2)CC1 (stereo not drawn),-0.4,·,·,0.6,-2.6,·
CC1(OC(=O)C2CCCC2)C(=O)C=C2C=C(c3ccsc3)N(c3ccccc3)C=C2C1=O (stereo not drawn),6.8,39.3*,5.0,19.7,5.6,32.5
CN(c1c2c(nc3ncnn13)CCCC2)C1CCCCC1,-1.3,·,·,1.5,-2.2,·
O=C(Nc1nc2ccccc2s1)c1cnccn1,0.8,-1.0,-3.7,-1.8,-6.7,·
CN(C)c1ccc(C=c2c3ccccc3n3c2c2c([n+]3C)CCCC2)cc1,3.7,52.8*,·,7.7,-3.6,54.8*
CCOc1ccccc1/C=N/NC(=O)c1cccc(S(=O)(=O)N(CC)CC)c1,0.7,-2.1,5.4,-2.0,-5.9,·
CCCCCCCCC/C(=N\O)c1ccccn1,-1.0,66.4*,73.9,-5.1,-6.3,66.0*
Cc1cccc(N2CCN(c3ccc(NC(=O)/C=C(/C(=O)O)c4ccccc4)cc3)CC2)c1,0.9,49.4*,-27.2,23.8,7.8,41.1*
